The structures appear in SMILES notation. pIC50: −log10 of the molar value.

We go through 45 molecules from ChEMBL document CHEMBL1124373, “Specific inhibition of benzodiazepine receptor binding by some N-(indol-3-ylglyoxylyl)amino acid derivatives: stereoselective interactions” (J Med Chem, 1989).

Experiment [1] concerns the target GABA-A receptor; anion channel. The experiment is described as follows: Inhibitory concentration against [3H]flunitrazepam binding to benzodiazepine receptor from bovine cerebral cortex. It is filed as tissue-based. A digest of the protocol: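 Membranes from bovine cerebral cortex were homogenized in 0.32 M sucrose with protease inhibitors, osmotically shocked, and suspended in 50 mM Tris-HCl pH 7.4. Membrane (0.5 mg protein) was incubated with 0.9 nM [3H]flunitrazepam at 0 °C for 90 min, then filtered and counted. Nonspecific binding was defined with 10 µM diazepam. IC50 came from log-probit analysis of six to eight concentrations in triplicate; values are means ± SEM of four determinations.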

For experiment [2], the target named is T1, GABA-A receptor; anion channel (Bos taurus) (UniProt P10063+P08220+P20237+P08219+P10064+P22300). Nature of the experiment: Relative binding to GABA-A benzodiazepine receptor in the presence and absence of GABA (GABA shift). In kind it is protein-complex assay. An outline of the steps:
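Exhaustively washed bovine cortical membranes were used. Binding inhibition used 0.9 nM [3H]flunitrazepam at 0 °C for 90 min in 50 mM Tris-HCl pH 7.4. IC50 was determined by log-probit analysis without and with 10 µM GABA. Ratio = IC50 without GABA / IC50 with GABA.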

Experiment [3] concerns the target T1, GABA-A receptor; anion channel (Bos taurus). Nature of the experiment: Percentage inhibition of [3H]flunitrazepam binding to benzodiazepine receptor from bovine cerebral cortex at a concentration of 250 uM. It is filed as tissue-based.
In experiment [4] the test system is Mus musculus. Nature of the experiment: Antagonism of Diazepam anticonvulsant effect in mice treated with 60 mg/kg PTZ. In kind it is functional.
Experiment [5] concerns Mus musculus. The experiment is described as follows: Dose required to induce convulsions in mice treated with subcutaneous PTZ (40 mg/kg). In kind it is functional. Conditions: sc. A digest of the protocol:
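Groups of 10 mice received graded ip doses (0.1 mL) suspended in 1% carboxymethylcellulose, or vehicle alone. A subconvulsant PTZ dose of 40 mg/kg followed 30 min later. ED50 is the dose inducing convulsions in 50% of mice.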

Molecule `CCOC(=O)[C@@H](C)NC(=O)C(=O)c1c[nH]c2ccc(Br)cc12` had a negative logarithm of the IC50 (pIC50) in experiment [1] of 4.28. Moreover, the Ratio in experiment [2] was 0.85.

`C[C@@H](NC(=O)C(=O)c1c[nH]c2ccc(Cl)cc12)C(=O)O`: in experiment [1], the pIC50 was 4.34.

For `O=C(N[C@@H](Cc1ccccc1)C(=O)O)C(=O)c1c[nH]c2ccccc12`, the inhibition in experiment [3] amounted to 47%.

Consider `O=C(N[C@H](Cc1ccccc1)C(=O)O)C(=O)c1c[nH]c2ccc(Cl)cc12`, for which, in experiment [1], the negative-log IC50 (pIC50) was 4.32.

Molecule `CCOC(=O)[C@H](C)NC(=O)C(=O)c1c[nH]c2ccccc12` showed a negative-log IC50 (pIC50) in experiment [1] of 5.12.

As for `O=C(N[C@H](Cc1ccccc1)C(=O)O)C(=O)c1c[nH]c2ccccc12`, the inhibition in experiment [3] stood at 32%.

For `COc1ccc2[nH]cc(C(=O)C(=O)N[C@H](Cc3ccccc3)C(=O)O)c2c1`, the inhibition in experiment [3] amounted to 18%.

Consider `O=C(N[C@H](Cc1ccccc1)C(=O)O)C(=O)c1c[nH]c2ccc([N+](=O)[O-])cc12`, for which the pIC50 in experiment [1] was 4.68.

`CCOC(=O)[C@H](Cc1ccccc1)NC(=O)C(=O)c1c[nH]c2ccc(OC)cc12` showed an inhibition in experiment [3] of 77%.

`COc1ccc2[nH]cc(C(=O)C(=O)N[C@@H](Cc3ccccc3)C(=O)O)c2c1` returned an inhibition in experiment [3] of 50%.

In experiment [1], `CCOC(=O)[C@H](C)NC(=O)C(=O)c1c[nH]c2ccc(OC)cc12` had a negative-log IC50 (pIC50) of 6.05.

Molecule `O=C(N[C@@H](Cc1ccccc1)C(=O)O)C(=O)c1c[nH]c2ccc(Br)cc12` showed a pIC50 in experiment [1] of 4.22.

With `CCOC(=O)[C@H](Cc1ccccc1)NC(=O)C(=O)c1c[nH]c2ccccc12`, in experiment [3], the inhibition stood at 69%.

On to `CCOC(=O)[C@@H](Cc1ccccc1)NC(=O)C(=O)c1c[nH]c2ccc(Cl)cc12`, for which the negative logarithm of the IC50 (pIC50) in experiment [1] was 4.35.

In experiment [1], `CCOC(=O)[C@@H](C)NC(=O)C(=O)c1c[nH]c2ccccc12` gave a pIC50 of 4.77.

Take `COc1ccc2[nH]cc(C(=O)C(=O)N[C@H](C)C(=O)O)c2c1`: the pIC50 in experiment [1] is 3.77.

In experiment [1], `O=C(N[C@H](Cc1ccccc1)C(=O)O)C(=O)c1c[nH]c2ccc(Br)cc12` showed a negative-log IC50 (pIC50) of 3.61. In experiment [3], the inhibition amounted to 51%.

`C[C@H](NC(=O)C(=O)c1c[nH]c2ccc([N+](=O)[O-])cc12)C(=O)O`: the pIC50 in experiment [1] is 5.52.

In the case of `CCOC(=O)C(Cc1ccccc1)NC(=O)C(=O)c1c[nH]c2ccc(Br)cc12` (configuration not stated), in experiment [1], the pIC50 was 3.74.

For `CCOC(=O)C(C)NC(=O)C(=O)c1c[nH]c2ccccc12` (configuration not stated), the pIC50 in experiment [1] is 4.89.

Turning to `CCOC(=O)[C@H](Cc1ccccc1)NC(=O)C(=O)c1c[nH]c2ccc(Cl)cc12`, the negative logarithm of the IC50 (pIC50) in experiment [1] was 4.52.

Turning to `CCOC(=O)[C@@H](Cc1ccccc1)NC(=O)C(=O)c1c[nH]c2ccc(Br)cc12`, the negative-log IC50 (pIC50) in experiment [1] was 3.66.

Molecule `CCOC(=O)[C@@H](Cc1ccccc1)NC(=O)C(=O)c1c[nH]c2ccc([N+](=O)[O-])cc12` gave a pIC50 in experiment [1] of 5.55.

In turn, `O=C(N[C@@H](Cc1ccccc1)C(=O)O)C(=O)c1c[nH]c2ccc([N+](=O)[O-])cc12` gave a negative-log IC50 (pIC50) in experiment [1] of 5.40.

`C[C@H](NC(=O)C(=O)c1c[nH]c2ccccc12)C(=O)O`: the negative logarithm of the IC50 (pIC50) in experiment [1] was 4.32.

In experiment [1], `C[C@H](NC(=O)C(=O)c1c[nH]c2ccc(Br)cc12)C(=O)O` gave a pIC50 of 5.15.

Consider `COc1ccc2[nH]cc(C(=O)C(=O)N[C@@H](C)C(=O)O)c2c1`, for which the pIC50 in experiment [1] was 4.66.

`CCOC(=O)[C@@H](C)NC(=O)C(=O)c1c[nH]c2ccc([N+](=O)[O-])cc12` gave a pIC50 in experiment [1] of 5.52. For the same molecule, the Ratio in experiment [2] turned out to be 0.79.

Consider `C[C@@H](NC(=O)C(=O)c1c[nH]c2ccc(Br)cc12)C(=O)O`, for which the pIC50 in experiment [1] is 4.10.

With `CC(NC(=O)C(=O)c1c[nH]c2ccc(Br)cc12)C(=O)O` (configuration not stated), the negative logarithm of the IC50 (pIC50) in experiment [1] is 4.40.

In experiment [1], `CCOC(=O)[C@H](Cc1ccccc1)NC(=O)C(=O)c1c[nH]c2ccc(Br)cc12` gave a negative logarithm of the IC50 (pIC50) of 4.26.

`CC(NC(=O)C(=O)c1c[nH]c2ccccc12)C(=O)O` (configuration not stated): the pIC50 in experiment [1] was 3.98.

The molecule `C[C@@H](NC(=O)C(=O)c1c[nH]c2ccccc12)C(=O)O` showed a pIC50 in experiment [1] of 3.52. Moreover, in experiment [3], the inhibition amounted to 32%.

In experiment [1], `C[C@@H](NC(=O)C(=O)c1c[nH]c2ccc([N+](=O)[O-])cc12)C(=O)O` had a negative-log IC50 (pIC50) of 4.72.

As for `CCOC(=O)[C@H](C)NC(=O)C(=O)c1c[nH]c2ccc(Cl)cc12`, in experiment [1], the pIC50 was 6.82. For the same molecule, the Ratio in experiment [2] was 0.9.

Turning to `CCOC(=O)[C@@H](C)NC(=O)C(=O)c1c[nH]c2ccc(Cl)cc12`, the negative logarithm of the IC50 (pIC50) in experiment [1] was 4.60. Also, the Ratio in experiment [2] was 0.92.

The molecule `C[C@H](NC(=O)C(=O)c1c[nH]c2ccc(Cl)cc12)C(=O)O` had a negative-log IC50 (pIC50) in experiment [1] of 5.30.

`CCOC(=O)[C@H](Cc1ccccc1)NC(=O)C(=O)c1c[nH]c2ccc([N+](=O)[O-])cc12` gave a pIC50 in experiment [1] of 7.00.

With `O=C(NC(Cc1ccccc1)C(=O)O)C(=O)c1c[nH]c2ccc(Br)cc12` (configuration not stated), the negative logarithm of the IC50 (pIC50) in experiment [1] is 3.80.

In the case of `CCOC(=O)[C@@H](C)NC(=O)C(=O)c1c[nH]c2ccc(OC)cc12`, in experiment [1], the negative logarithm of the IC50 (pIC50) is 3.96.

`CCOC(=O)[C@@H](Cc1ccccc1)NC(=O)C(=O)c1c[nH]c2ccc(OC)cc12` gave an inhibition in experiment [3] of 30%.

`CCOC(=O)[C@H](C)NC(=O)C(=O)c1c[nH]c2ccc(Br)cc12`: the 50% effective dose (ED50) in the experiment with Mus musculus [4] worked out at 50 mg/kg; in the experiment with Mus musculus [5] it was 40 mg/kg. This molecule showed a negative-log IC50 (pIC50) in experiment [1] of 6.74. In addition, the Ratio in experiment [2] came out at 0.78.

For the molecule `CCOC(=O)[C@H](C)NC(=O)C(=O)c1c[nH]c2ccc([N+](=O)[O-])cc12`, the ED50 in the experiment on Mus musculus [4] turned out to be 100 mg/kg; in the experiment on Mus musculus [5] it was 150 mg/kg. The same molecule showed a pIC50 in experiment [1] of 7.15. Further, in experiment [2], the Ratio turned out to be 0.67.

As to `O=C(N[C@@H](Cc1ccccc1)C(=O)O)C(=O)c1c[nH]c2ccc(Cl)cc12`, the pIC50 in experiment [1] is 4.92.

In experiment [3], `CCOC(=O)[C@@H](Cc1ccccc1)NC(=O)C(=O)c1c[nH]c2ccccc12` displayed an inhibition of 55%.

In general, pIC50 refers to the IC50 on a negative log10 scale, so that one unit is a factor of ten. A high value points to a small IC50. What is called inhibition is the percentage by which the read-out fell short of the control. Read a high inhibition as a response far below the control. Usually ED50 stands for the dose that gives a 50% effect, or the effect in half of the subjects. A lower ED50 goes with an effect at a small dose.
